From ChEMBL document CHEMBL4765413, “Discovery of novel anti-angiogenesis agents. Part 11: Development of PROTACs based on active molecules with potency of promoting vascular normalization” (Eur J Med Chem, 2020)

Tests used:
[1] = molecular target: Vascular endothelial growth factor receptor 2 (Homo sapiens, UniProt P35968); test: Inhibition of recombinant human N-terminal GST-tagged VEGFR2 (789 to end residues) expressed in baculovirus infected Sf9 insect cells using Poly (4:1 Glu, Tyr) as substrate incubated for 1 hr by ADP-Glo luminescent assay
Chain of Vascular endothelial growth factor receptor 2 (P35968 whole entry): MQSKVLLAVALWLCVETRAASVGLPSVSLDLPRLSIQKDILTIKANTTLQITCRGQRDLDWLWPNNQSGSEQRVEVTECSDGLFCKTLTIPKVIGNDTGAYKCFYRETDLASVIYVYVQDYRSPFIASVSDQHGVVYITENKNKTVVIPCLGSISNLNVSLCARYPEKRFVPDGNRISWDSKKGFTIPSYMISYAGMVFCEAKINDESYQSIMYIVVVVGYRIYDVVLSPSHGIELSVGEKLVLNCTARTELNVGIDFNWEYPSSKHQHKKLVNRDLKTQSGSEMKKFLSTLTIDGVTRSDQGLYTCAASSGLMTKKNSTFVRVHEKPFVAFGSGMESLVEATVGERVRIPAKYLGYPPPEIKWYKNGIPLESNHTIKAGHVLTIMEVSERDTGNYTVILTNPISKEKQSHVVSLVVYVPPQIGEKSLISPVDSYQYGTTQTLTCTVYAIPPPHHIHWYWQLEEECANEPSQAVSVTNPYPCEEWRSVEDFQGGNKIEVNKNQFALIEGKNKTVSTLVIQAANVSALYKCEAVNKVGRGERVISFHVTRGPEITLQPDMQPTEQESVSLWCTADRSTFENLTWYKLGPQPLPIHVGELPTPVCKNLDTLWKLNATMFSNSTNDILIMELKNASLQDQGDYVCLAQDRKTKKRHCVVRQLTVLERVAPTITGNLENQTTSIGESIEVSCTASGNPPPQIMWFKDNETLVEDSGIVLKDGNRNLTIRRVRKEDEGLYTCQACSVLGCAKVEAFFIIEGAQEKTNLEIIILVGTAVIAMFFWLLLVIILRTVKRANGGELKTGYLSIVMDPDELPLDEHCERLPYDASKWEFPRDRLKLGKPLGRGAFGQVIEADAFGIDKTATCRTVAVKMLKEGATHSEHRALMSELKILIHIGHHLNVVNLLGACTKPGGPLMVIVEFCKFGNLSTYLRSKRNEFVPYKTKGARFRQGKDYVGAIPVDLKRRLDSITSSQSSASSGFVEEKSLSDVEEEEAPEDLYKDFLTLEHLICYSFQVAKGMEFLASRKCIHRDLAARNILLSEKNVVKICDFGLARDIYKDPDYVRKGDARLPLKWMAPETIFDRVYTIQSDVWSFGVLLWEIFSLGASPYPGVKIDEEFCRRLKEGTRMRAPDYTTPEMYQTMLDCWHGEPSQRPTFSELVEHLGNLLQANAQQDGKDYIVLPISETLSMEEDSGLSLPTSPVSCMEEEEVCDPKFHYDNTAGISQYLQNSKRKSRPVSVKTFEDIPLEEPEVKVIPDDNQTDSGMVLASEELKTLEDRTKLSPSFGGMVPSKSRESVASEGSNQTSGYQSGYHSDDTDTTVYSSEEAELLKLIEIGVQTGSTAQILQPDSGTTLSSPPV

EA.hy 926 [2] = test: Antiangiogenic activity in human EA.hy 926 cells measured after 24 hrs by MTT assay; conditions: EA.hy 926, 24 h
HEK293 = test: Cytotoxicity against HEK293 cells measured after 24 hrs by MTT assay; assay type: cell-based; conditions: human, hek293, 24 h
[3] = molecular target: T1, von Hippel-Lindau disease tumor suppressor/Vascular endothelial growth factor receptor 2 (Homo sapiens) (UniProt P35968+P40337); test: Protac activity at VHL/VEGFR2 in human EA.hy 926 cells assessed as induction of VEGFR2 degradation at 40 uM measured after 24 to 48 hrs by Western blot analysis relative to control; assay type: cell-based; conditions: time 24-48 hrs
T1 sequence (P35968 20-1356 limits assumed): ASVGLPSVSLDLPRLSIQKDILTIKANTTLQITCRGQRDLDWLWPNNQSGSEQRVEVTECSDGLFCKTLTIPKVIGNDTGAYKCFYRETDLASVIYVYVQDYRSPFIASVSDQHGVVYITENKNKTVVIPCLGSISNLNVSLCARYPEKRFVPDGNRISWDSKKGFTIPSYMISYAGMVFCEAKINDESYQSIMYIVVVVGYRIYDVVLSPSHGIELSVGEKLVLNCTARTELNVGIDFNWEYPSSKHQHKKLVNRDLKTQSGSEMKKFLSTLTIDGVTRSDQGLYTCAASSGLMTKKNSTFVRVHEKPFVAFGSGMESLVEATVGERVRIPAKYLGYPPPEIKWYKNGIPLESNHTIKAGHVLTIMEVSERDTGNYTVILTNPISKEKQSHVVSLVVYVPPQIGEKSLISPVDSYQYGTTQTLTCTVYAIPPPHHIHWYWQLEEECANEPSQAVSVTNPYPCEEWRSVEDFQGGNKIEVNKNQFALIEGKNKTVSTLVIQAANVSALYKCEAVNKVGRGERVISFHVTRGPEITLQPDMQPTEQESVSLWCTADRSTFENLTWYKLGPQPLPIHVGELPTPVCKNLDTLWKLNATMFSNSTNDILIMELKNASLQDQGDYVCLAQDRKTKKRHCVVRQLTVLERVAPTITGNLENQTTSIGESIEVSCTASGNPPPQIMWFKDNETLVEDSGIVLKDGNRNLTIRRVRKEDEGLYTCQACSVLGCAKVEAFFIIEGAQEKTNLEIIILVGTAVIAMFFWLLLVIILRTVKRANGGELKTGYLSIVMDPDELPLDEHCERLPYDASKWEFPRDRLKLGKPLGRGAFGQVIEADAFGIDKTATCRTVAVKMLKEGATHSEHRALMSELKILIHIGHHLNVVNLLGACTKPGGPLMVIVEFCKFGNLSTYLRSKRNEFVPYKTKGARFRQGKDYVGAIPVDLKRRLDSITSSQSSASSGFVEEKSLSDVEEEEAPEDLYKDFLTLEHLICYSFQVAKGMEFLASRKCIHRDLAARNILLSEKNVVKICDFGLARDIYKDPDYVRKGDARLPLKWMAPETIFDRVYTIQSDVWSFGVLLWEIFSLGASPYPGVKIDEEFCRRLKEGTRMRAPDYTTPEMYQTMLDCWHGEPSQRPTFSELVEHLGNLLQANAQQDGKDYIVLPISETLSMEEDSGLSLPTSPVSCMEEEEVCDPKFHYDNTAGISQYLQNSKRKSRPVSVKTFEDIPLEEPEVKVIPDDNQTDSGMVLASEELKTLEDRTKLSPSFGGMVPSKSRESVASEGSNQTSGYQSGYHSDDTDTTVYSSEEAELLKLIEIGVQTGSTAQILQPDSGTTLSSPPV
T1 sequence (P40337 whole entry partner): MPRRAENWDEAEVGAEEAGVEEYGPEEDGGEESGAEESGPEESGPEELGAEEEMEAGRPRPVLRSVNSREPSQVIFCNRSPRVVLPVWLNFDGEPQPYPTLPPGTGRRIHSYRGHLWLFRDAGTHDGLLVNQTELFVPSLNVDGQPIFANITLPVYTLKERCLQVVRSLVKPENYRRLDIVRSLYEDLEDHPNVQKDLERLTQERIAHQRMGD
How it was run: (§1)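 EA.hy926 cells were exposed to DMSO vehicle or test compound, then lysed in SDS sample buffer and normalized by BCA protein assay. Equal protein amounts were run on SDS-PAGE and transferred to PVDF. Membranes were blocked in 5% milk/TBS-Tween and probed with anti-VEGFR-2 (1:500), with GAPDH (1:10000) as loading control. Detection used HRP secondary and ECL, with densitometric quantification.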

[4] = molecular target: T1, von Hippel-Lindau disease tumor suppressor/Vascular endothelial growth factor receptor 2 (Homo sapiens); test: Protac activity at VHL/VEGFR2 in human EA.hy 926 cells assessed as induction of VEGFR2 degradation measured after 24 to 72 hrs by Western blot analysis; assay type: cell-based; conditions: time 24-72 hrs; how it was run: as §1
EA.hy 926 [5] = test: Cell cycle arrest in human EA.hy 926 cells assessed as accumulation at G1 phase at 0.1 uM measured after 72 hrs by propidium iodide staining based flow cytometry (reference value: 59.78%); assay type: functional
EA.hy 926 [6] = test: Cell cycle arrest in human EA.hy 926 cells assessed as accumulation at G2 phase at 0.1 uM measured after 72 hrs by propidium iodide staining based flow cytometry (reference value: 25.83%); assay type: functional
EA.hy 926 [7] = test: Cell cycle arrest in human EA.hy 926 cells assessed as accumulation at S phase at 0.1 uM measured after 72 hrs by propidium iodide staining based flow cytometry (reference value: 14.39%); assay type: functional
EA.hy 926 [8] = test: Cell cycle arrest in human EA.hy 926 cells assessed as accumulation at G1 phase at 1 uM measured after 72 hrs by propidium iodide staining based flow cytometry (reference value: 59.78%); assay type: functional
EA.hy 926 [9] = test: Cell cycle arrest in human EA.hy 926 cells assessed as accumulation at G2 phase at 1 uM measured after 72 hrs by propidium iodide staining based flow cytometry (reference value: 25.83%); assay type: functional
EA.hy 926 [10] = test: Cell cycle arrest in human EA.hy 926 cells assessed as accumulation at S phase at 1 uM measured after 72 hrs by propidium iodide staining based flow cytometry (reference value: 14.39%); assay type: functional
EA.hy 926 [11] = test: Cell cycle arrest in human EA.hy 926 cells assessed as accumulation at G1 phase at 10 uM measured after 72 hrs by propidium iodide staining based flow cytometry (reference value: 59.78%); assay type: functional
EA.hy 926 [12] = test: Cell cycle arrest in human EA.hy 926 cells assessed as accumulation at G2 phase at 10 uM measured after 72 hrs by propidium iodide staining based flow cytometry (reference value: 25.83%); assay type: functional
EA.hy 926 [13] = test: Cell cycle arrest in human EA.hy 926 cells assessed as accumulation at S phase at 10 uM measured after 72 hrs by propidium iodide staining based flow cytometry (reference value: 14.39%); assay type: functional
EA.hy 926 [14] = test: Cell cycle arrest in human EA.hy 926 cells assessed as accumulation at G1 phase at 20 uM measured after 72 hrs by propidium iodide staining based flow cytometry (reference value: 59.78%); assay type: functional
EA.hy 926 [15] = test: Cell cycle arrest in human EA.hy 926 cells assessed as accumulation at G2 phase at 20 uM measured after 72 hrs by propidium iodide staining based flow cytometry (reference value: 25.83%); assay type: functional
EA.hy 926 [16] = test: Cell cycle arrest in human EA.hy 926 cells assessed as accumulation at S phase at 20 uM measured after 72 hrs by propidium iodide staining based flow cytometry (reference value: 14.39%); assay type: functional
EA.hy 926 [17] = test: Cell cycle arrest in human EA.hy 926 cells assessed as accumulation at G1 phase at 40 uM measured after 72 hrs by propidium iodide staining based flow cytometry (reference value: 59.78%); assay type: functional
EA.hy 926 [18] = test: Cell cycle arrest in human EA.hy 926 cells assessed as accumulation at G2 phase at 40 uM measured after 72 hrs by propidium iodide staining based flow cytometry (reference value: 25.83%); assay type: functional
EA.hy 926 [19] = test: Cell cycle arrest in human EA.hy 926 cells assessed as accumulation at S phase at 40 uM measured after 72 hrs by propidium iodide staining based flow cytometry (reference value: 14.39%); assay type: functional
EA.hy 926 [20] = test: Induction of apoptosis in human EA.hy 926 cells measured after 72 hrs by Annexin V-FITC/propidium iodide staining based flow cytometry; assay type: functional, cell-based
EA.hy 926 [21] = test: Induction of apoptosis in human EA.hy 926 cells assessed as viable cells at 0.1 uM measured after 72 hrs by Annexin V-FITC/propidium iodide staining based flow cytometry (reference value: 88.6%); assay type: functional; conditions: read-out: Activity
EA.hy 926 [22] = test: Induction of apoptosis in human EA.hy 926 cells assessed as early apoptotic cells at 0.1 uM measured after 72 hrs by Annexin V-FITC/propidium iodide staining based flow cytometry (reference value: 3.4%); assay type: functional
EA.hy 926 [23] = test: Induction of apoptosis in human EA.hy 926 cells assessed as necrotic cells at 0.1 uM measured after 72 hrs by Annexin V-FITC/propidium iodide staining based flow cytometry (reference value: 2.65%); assay type: functional
EA.hy 926 [24] = test: Induction of apoptosis in human EA.hy 926 cells assessed as viable cells at 1 uM measured after 72 hrs by Annexin V-FITC/propidium iodide staining based flow cytometry (reference value: 88.6%); assay type: functional; conditions: read-out: Activity
EA.hy 926 [25] = test: Induction of apoptosis in human EA.hy 926 cells assessed as early apoptotic cells at 1 uM measured after 72 hrs by Annexin V-FITC/propidium iodide staining based flow cytometry (reference value: 3.4%); assay type: functional
EA.hy 926 [26] = test: Induction of apoptosis in human EA.hy 926 cells assessed as necrotic cells at 1 uM measured after 72 hrs by Annexin V-FITC/propidium iodide staining based flow cytometry (reference value: 2.65%); assay type: functional
EA.hy 926 [27] = test: Induction of apoptosis in human EA.hy 926 cells assessed as viable cells at 10 uM measured after 72 hrs by Annexin V-FITC/propidium iodide staining based flow cytometry (reference value: 88.6%); assay type: functional; conditions: read-out: Activity
EA.hy 926 [28] = test: Induction of apoptosis in human EA.hy 926 cells assessed as early apoptotic cells at 10 uM measured after 72 hrs by Annexin V-FITC/propidium iodide staining based flow cytometry (reference value: 3.4%); assay type: functional
EA.hy 926 [29] = test: Induction of apoptosis in human EA.hy 926 cells assessed as necrotic cells at 10 uM measured after 72 hrs by Annexin V-FITC/propidium iodide staining based flow cytometry (reference value: 2.65%); assay type: functional
EA.hy 926 [30] = test: Induction of apoptosis in human EA.hy 926 cells assessed as viable cells at 20 uM measured after 72 hrs by Annexin V-FITC/propidium iodide staining based flow cytometry (reference value: 88.6%); assay type: functional; conditions: read-out: Activity
EA.hy 926 [31] = test: Induction of apoptosis in human EA.hy 926 cells assessed as early apoptotic cells at 20 uM measured after 72 hrs by Annexin V-FITC/propidium iodide staining based flow cytometry (reference value: 3.4%); assay type: functional
EA.hy 926 [32] = test: Induction of apoptosis in human EA.hy 926 cells assessed as necrotic cells at 20 uM measured after 72 hrs by Annexin V-FITC/propidium iodide staining based flow cytometry (reference value: 2.65%); assay type: functional
EA.hy 926 [33] = test: Induction of apoptosis in human EA.hy 926 cells assessed as viable cells at 40 uM measured after 72 hrs by Annexin V-FITC/propidium iodide staining based flow cytometry (reference value: 88.6%); assay type: functional; conditions: read-out: Activity
EA.hy 926 [34] = test: Induction of apoptosis in human EA.hy 926 cells assessed as early apoptotic cells at 40 uM measured after 72 hrs by Annexin V-FITC/propidium iodide staining based flow cytometry (reference value: 3.4%); assay type: functional
EA.hy 926 [35] = test: Induction of apoptosis in human EA.hy 926 cells assessed as necrotic cells at 40 uM measured after 72 hrs by Annexin V-FITC/propidium iodide staining based flow cytometry (reference value: 2.65%); assay type: functional
EA.hy 926 [36] = test: Induction of apoptosis in human EA.hy 926 cells assessed as late apoptotic cells at 1 uM measured after 72 hrs by Annexin V-FITC/propidium iodide staining based flow cytometry (reference value: 5.34%)
EA.hy 926 [37] = test: Induction of apoptosis in human EA.hy 926 cells assessed as late apoptotic cells at 10 uM measured after 72 hrs by Annexin V-FITC/propidium iodide staining based flow cytometry (reference value: 5.34%)
EA.hy 926 [38] = test: Induction of apoptosis in human EA.hy 926 cells assessed as late apoptotic cells at 20 uM measured after 72 hrs by Annexin V-FITC/propidium iodide staining based flow cytometry (reference value: 5.34%)
EA.hy 926 [39] = test: Induction of apoptosis in human EA.hy 926 cells assessed as late apoptotic cells at 40 uM measured after 72 hrs by Annexin V-FITC/propidium iodide staining based flow cytometry (reference value: 5.34%)
EA.hy 926 [40] = test: Induction of apoptosis in human EA.hy 926 cells assessed as late apoptotic cells at 0.1 uM measured after 72 hrs by Annexin V-FITC/propidium iodide staining based flow cytometry (reference value: 5.34%)
[41] = molecular target: T1, von Hippel-Lindau disease tumor suppressor/Vascular endothelial growth factor receptor 2 (Homo sapiens); test: Protac activity at VHL/VEGFR2 in human EA.hy 926 cells assessed as induction of VEGFR2 degradation at 80 uM measured after 72 hrs by Western blot analysis relative to control; assay type: cell-based; how it was run: as §1

Cc1ccc(F)c(NC(=O)Nc2ccc(-c3cccc4c3c(N)nn4C(=O)CCCCCCCCCCC(=O)N[C@H](C(=O)N3C[C@H](O)C[C@H]3C(=O)NCc3ccc(-c4scnc4C)cc3)C(C)(C)C)cc2)c1
IC50 [1]: 209 nM
IC50 (EA.hy 926 [2]): 38600 nM
Activity (HEK293): Non-Toxic
Activity [3]: 60%
Activity [4]: Dose-dependent effect
Activity (EA.hy 926 [5]): 58.89%
Activity (EA.hy 926 [6]): 23.48%
Activity (EA.hy 926 [7]): 17.63%
Activity (EA.hy 926 [8]): 59.22%
Activity (EA.hy 926 [9]): 25.79%
Activity (EA.hy 926 [10]): 14.99%
Activity (EA.hy 926 [11]): 60.14%
Activity (EA.hy 926 [12]): 24.49%
Activity (EA.hy 926 [13]): 15.36%
Activity (EA.hy 926 [14]): 40.7%
Activity (EA.hy 926 [15]): 24.92%
Activity (EA.hy 926 [16]): 34.38%
Activity (EA.hy 926 [17]): 25.98%
Activity (EA.hy 926 [18]): 30.4%
Activity (EA.hy 926 [19]): 43.62%
Activity (EA.hy 926 [20]): Dose-dependent effect
viability at 0.1 µM (EA.hy 926 [21]): 86.7%
Activity (EA.hy 926 [22]): 4.21%
Activity (EA.hy 926 [23]): 2.16%
viability at 1 µM (EA.hy 926 [24]): 81.6%
Activity (EA.hy 926 [25]): 5.96%
Activity (EA.hy 926 [26]): 4.12%
viability at 10 µM (EA.hy 926 [27]): 70.2%
Activity (EA.hy 926 [28]): 12.1%
Activity (EA.hy 926 [29]): 2.15%
viability at 20 µM (EA.hy 926 [30]): 31.5%
Activity (EA.hy 926 [31]): 18.2%
Activity (EA.hy 926 [32]): 1.72%
viability at 40 µM (EA.hy 926 [33]): 8.82%
Activity (EA.hy 926 [34]): 26.4%
Activity (EA.hy 926 [35]): 0.59%
late apoptotic cells % (EA.hy 926 [36]): 8.32%
late apoptotic cells % (EA.hy 926 [37]): 15.6%
late apoptotic cells % (EA.hy 926 [38]): 48.7%
late apoptotic cells % (EA.hy 926 [39]): 64.2%
late apoptotic cells % (EA.hy 926 [40]): 6.94%

Cc1ccc(F)c(NC(=O)Nc2ccc(-c3cccc4c3c(N)nn4C(=O)CCCCCCCCCCCCCCC(=O)N[C@H](C(=O)N3C[C@H](O)C[C@H]3C(=O)NCc3ccc(-c4scnc4C)cc3)C(C)(C)C)cc2)c1
IC50 [1]: 80.4 nM
Activity (HEK293): Non-Toxic

Cc1ccc(F)c(NC(=O)Nc2ccc(-c3cccc4[nH]nc(N)c34)cc2)c1 [LINIFANIB]
IC50 (EA.hy 926 [2]): 2480 nM

Cc1ncsc1-c1ccc(CNC(=O)[C@@H]2C[C@@H](O)CN2C(=O)[C@@H](NC(=O)CCCCCCCCCCC(=O)n2nc(N)c3c(-c4cccc(NC(=O)Nc5cccc(C(C)C)c5)c4)cccc32)C(C)(C)C)cc1
IC50 [1]: 208 nM
IC50 (EA.hy 926 [2]): 32800 nM
Activity (HEK293): Non-Toxic
Activity [41]: 70%
